Laboratory results published in ChEMBL document CHEMBL1133408, “5-Arylamino-2-methyl-4,7-dioxobenzothiazoles as inhibitors of cyclin-dependent kinase 4 and cytotoxic agents” (Bioorg Med Chem Lett, 2000).
Values after ≈ are worked out from the molar mass of the structure shown.

How the values were obtained:
COLO1 = experiment: Inhibition of Col1 cancer cell proliferation; type: functional, cell-based, Homo sapiens
Procedure, shortened: (§1)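 Cytotoxicity measured by sulforhodamine B (SRB) assay following NCI protocols. Human tumour cell lines: A 549 (non-small cell lung, from NCI), Col 1 (human colon carcinoma, from University of Illinois at Chicago surgical oncology), HL-60 (myeloid leukaemia, from ATCC) and HepG2 (hepatocarcinoma, from ATCC).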

A549 = experiment: Inhibition of A549 cancer cell proliferation; type: functional, cell-based; conditions: Homo sapiens; procedure, shortened: as §1
HL-60 = experiment: Inhibition of HL60 cancer cell proliferation; type: functional, cell-based, Homo sapiens; procedure, shortened: as §1
[1] = target: Cyclin-dependent kinase 4 (Homo sapiens, UniProt P11802); experiment: Inhibition of Cyclin-dependent kinase 4 (CDK4/cyclin Dl)
Cyclin-dependent kinase 4, sequence (P11802 whole entry): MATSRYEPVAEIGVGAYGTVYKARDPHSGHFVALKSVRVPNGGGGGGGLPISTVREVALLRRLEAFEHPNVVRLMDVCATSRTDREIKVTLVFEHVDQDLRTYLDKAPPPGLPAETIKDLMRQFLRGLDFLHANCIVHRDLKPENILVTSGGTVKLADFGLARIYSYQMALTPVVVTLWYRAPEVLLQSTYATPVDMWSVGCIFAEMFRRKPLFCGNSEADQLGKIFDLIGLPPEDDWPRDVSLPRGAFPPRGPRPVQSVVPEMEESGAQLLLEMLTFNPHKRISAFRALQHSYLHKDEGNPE

[2] = target: Cyclin-dependent kinase 2 (Homo sapiens, UniProt P24941); experiment: Inhibition of Cyclin-dependent kinase 2 (CDK2/cyclin A)
HepG2 = experiment: Inhibition of HepG2 cancer cell proliferation; type: functional, cell-based; conditions: Homo sapiens; procedure, shortened: as §1
[3] = Homo sapiens, COLO1, read-out: IC50
[4] = Homo sapiens, HL-60, read-out: IC50

Compound	IC50 (COLO1; [3])	IC50 (A549)	IC50 (HL-60; [4])	IC50 [1]	IC50 [2]	IC50 (HepG2)	IC50 (COLO1; colo1)	IC50 (HL-60; hl-60)
Cn1cnc2c(NCc3ccccc3)nc(NCCO)nc21 [OLOMOUCINE]	87 mg/L (≈ 292 µM)	57 mg/L (≈ 191 µM)	50 mg/L (≈ 168 µM)	–	–	–	–	–
COc1ccc(NC2=CC(=O)c3sc(C)nc3C2=O)cc1	2.01 mg/L (≈ 6.69 µM)	1.65 mg/L (≈ 5.49 µM)	0.27 mg/L (≈ 0.899 µM)	5.6 µM	> 200 µM	1.39 mg/L (≈ 4.63 µM)	–	–
Cc1nc2c(s1)C(=O)C=C(Nc1ccc(I)cc1)C2=O	2.08 mg/L (≈ 5.25 µM)	2.08 mg/L (≈ 5.25 µM)	0.24 mg/L (≈ 0.606 µM)	3 µM	> 200 µM	1.95 mg/L (≈ 4.92 µM)	–	–
Cc1ccc(NC2=CC(=O)c3sc(C)nc3C2=O)cc1	1.08 mg/L (≈ 3.8 µM)	0.61 mg/L (≈ 2.15 µM)	0.3 mg/L (≈ 1.06 µM)	6 µM	> 200 µM	–	–	–
Cc1nc2c(s1)C(=O)C=C(Nc1ccccc1)C2=O	1.93 mg/L (≈ 7.14 µM)	0.64 mg/L (≈ 2.37 µM)	0.28 mg/L (≈ 1.04 µM)	6 µM	> 200 µM	1.3 mg/L (≈ 4.81 µM)	–	–
Cc1nc2c(s1)C(=O)C=C(Nc1ccc(O)cc1)C2=O	1.85 mg/L (≈ 6.46 µM)	0.7 mg/L (≈ 2.44 µM)	0.26 mg/L (≈ 0.908 µM)	6.7 µM	> 200 µM	1.36 mg/L (≈ 4.75 µM)	–	–
Cc1nc2c(s1)C(=O)C=C(Nc1ccc(F)cc1)C2=O	1.94 mg/L (≈ 6.73 µM)	1.69 mg/L (≈ 5.86 µM)	0.23 mg/L (≈ 0.798 µM)	6.3 µM	> 200 µM	1.51 mg/L (≈ 5.24 µM)	–	–
CCOc1ccc(NC2=CC(=O)c3sc(C)nc3C2=O)cc1	2.09 mg/L (≈ 6.65 µM)	1.76 mg/L (≈ 5.6 µM)	0.29 mg/L (≈ 0.922 µM)	20 µM	> 200 µM	1.53 mg/L (≈ 4.87 µM)	–	–
Cc1nc2c(s1)C(=O)C=C(Nc1ccc(Br)cc1)C2=O	6.57 mg/L (≈ 18.8 µM)	3.6 mg/L (≈ 10.3 µM)	0.28 mg/L (≈ 0.802 µM)	6.7 µM	> 200 µM	2.78 mg/L (≈ 7.96 µM)	–	–
Cc1nc2c(s1)C(=O)C=C(Nc1ccc(Cl)cc1)C2=O	20 mg/L (≈ 65.6 µM)	3.6 mg/L (≈ 11.8 µM)	0.33 mg/L (≈ 1.08 µM)	7 µM	> 200 µM	3.23 mg/L (≈ 10.6 µM)	–	–
CISPLATIN	–	–	–	–	–	–	1.38 mg/L	0.7 mg/L
